Data set [1] has as its system HCT-116. Put plainly: Antitumor activity against human HCT116 cells xenografted in BALB/c-nude mouse assessed as reduction of tumor weight at 100 mg/kg, po administered every other day from day 2 to 21 (reference value: 469 mg). It counts as functional. An outline of the steps: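 Male BALB/c-nude mice; 2 × 10^6 tumour cells in 0.2 mL PBS injected intradermally into the flank on day 0, n = 10 per group. Oral dosing every other day for 3 weeks, starting 2 days after inoculation. Caliper tumour volume = (width)2 × length/2, measured periodically. Tumours excised and weighed at day 21. Means ± SE.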
In general terms: In xenograft studies the graft and the host belong to different species.

For data set [2], the system named is SW-620. The data set can be described thus: Induction of apoptosis in human SW620 cells expressing p21 siRNA assessed as increase of expression of cleaved caspase-9 and caspase-3 at 10 uM after 24 hrs by immunoblotting. The class given is functional, cell-based. An outline of the steps:
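Cells transfected with 100 nM scrambled or p21 siRNA for 4 h, then grown 24 h in complete medium and treated with 10 μM for 24 h. p21, caspase-9/-3 and cleaved forms analysed by 15% SDS-PAGE immunoblot with densitometry. Means ± SD, three experiments in triplicate.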

The test system of data set [3] is SW-620. The data set can be described thus: Induction of apoptosis in human SW620 cells expressing p21 siRNA assessed as change in cell morphology at 10 uM after 24 hrs by phase-contrast microscopic analysis. The class given is functional, cell-based. Summed up:
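Cells plated at 5 × 10^4 per well and transfected with 100 nM scrambled or p21 siRNA in OPTI-MEM for 4 h. Complete RPMI medium was added and cells grown a further 24 h, then exposed to 10 μM for 24 h. Viability measured by direct count after trypan blue staining. Morphology viewed by phase-contrast at 200×. Means ± SD, three experiments in triplicate.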

Data set [4] relates to HCT-116. Put plainly: Cytotoxicity against human HCT116 cells expressing p21 siRNA at 10 uM after 24 hrs by trypan blue staining. The class given is functional, cell-based. Summed up: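 Cells plated at 5 × 10^4 per well and transfected 4 h with 100 nM p21 or scrambled siRNA in OPTI-MEM, then grown 24 h in complete medium. Exposed to 10 μM for 24 h. Viability by trypan blue exclusion and direct counting. Means ± SD, three experiments in triplicate, compared with the scrambled-siRNA group.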

In data set [5] the test system is SW-620. Put plainly: Induction of apoptosis in human SW620 cells assessed as increase of Bax protein expression after 24 hrs by immunoblotting. It counts as functional, cell-based. An outline of the steps:
(§1)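 HCT-116 or SW-620 cells treated with 0–10 μM for 24 h, lysed, and run on 15% SDS-PAGE immunoblots. Probed for Bcl-2 (1:1000), Bax (1:500), caspase-9/-3 and their cleaved forms (1:1000), and β-actin (1:1000). Bands quantified by densitometry; means ± SD of three experiments in duplicate.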
For orientation: Immunoblotting shows a protein as a band on a membrane.

Data set [6] relates to HCT-116. Put plainly: Induction of apoptosis in human HCT116 cells assessed as increase of Bax protein expression after 24 hrs by immunoblotting. The class given is functional, cell-based. An outline of the steps:
as §1

Data set [7] has as its system HCT-116. Put plainly: Induction of apoptosis in human HCT116 cells assessed as reduction of Bcl-2 protein expression at 0.1 to 10 uM after 24 hrs by immunoblotting. The class given is functional, cell-based. Summed up:
as §1

Data set [8] has as its system HCT-116. The data set can be described thus: Induction of apoptosis in human HCT116 cells at 10 uM after 48 hrs using Annexin V-FITC and propidium iodide staining by flow cytometry (reference value: 7.6 +/- 3%). The class given is functional. An outline of the steps: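 Subconfluent cells in RPMI 1640 + 10% FBS treated with 0–10 μM for 48 h. Harvested cells incubated 10 min with FITC-annexin V/PI, then analysed by flow cytometry (488/525 nm for annexin V-FITC, 488/675 nm for PI). Reported as % apoptotic cells, means ± SD of three experiments in triplicate.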

Data set [9] has as its system SW-620. Put plainly: Effect on Cdk inhibitor gene expression in p53 deficient human SW620 cells at 0.5 to 10 uM after 24 hrs by immunoblotting. It counts as functional, cell-based.
The subject of data set [10] is SW-620. Put plainly: Effect on p57 expression in p53 deficient human SW620 cells at 0.5 to 10 uM after 24 hrs by immunoblotting. The class given is functional, cell-based.
The subject of data set [11] is SW-620. The data set can be described thus: Effect on p27 expression in p53 deficient human SW620 cells at 0.5 to 10 uM after 24 hrs by immunoblotting. The class given is functional, cell-based.
In data set [12] the test system is SW-620. Put plainly: Decrease of cyclin E expression in human SW620 cells after 24 hrs by immunoblotting. It counts as functional, cell-based. An outline of the steps:
(§2)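 HCT-116 or SW-620 cells exposed to 0–10 μM for 24 h. Cells lysed in Tris/NaCl/EDTA/1% Triton X-100 buffer with protease and phosphatase inhibitors at 4 °C, protein measured by BCA. Lysates run on 10–12.5% SDS-PAGE and immunoblotted, ECL detection. Cdk2, cyclin A and cyclin E antibodies used at 1:500; β-actin as loading control.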

The test system of data set [13] is SW-620. The data set can be described thus: Decrease of Cdk2 expression in human SW620 cells after 24 hrs by immunoblotting. The class given is functional, cell-based. Summed up:
as §2

Data set [14] concerns SW-620. The data set can be described thus: Cell cycle arrest in human SW620 cells assessed as accumulation at G2/M phase at 0.5 uM after 48 hrs using propidium iodide staining by flow cytometry (reference value: 9.1 +/- 0.3%). It counts as functional. A general note: In flow cytometry, cells or beads pass a laser one at a time.
For data set [15], the system named is SW-620. The data set can be described thus: Cell cycle arrest in human SW620 cells assessed as accumulation at G0/G1 phase at 2 uM after 48 hrs using propidium iodide staining by flow cytometry (reference value: 47.8 +/- 1.2%). The class given is functional.
Data set [16] concerns HCT-116. The data set can be described thus: Cell cycle arrest in human HCT116 cells assessed as accumulation at G0/G1 phase at 10 uM after 48 hrs using propidium iodide staining by flow cytometry (reference value: 56.7 +/- 1.9%). It counts as functional.
In data set [17] the test system is HCT-116. The data set can be described thus: Cell cycle arrest in human HCT116 cells assessed as accumulation at S phase at 5 uM after 48 hrs using propidium iodide staining by flow cytometry (reference value: 36.3 +/- 1.7%). The class given is functional.
The test system of data set [18] is HCT-116. The data set can be described thus: Cell cycle arrest in human HCT116 cells assessed as accumulation at G2/M phase at 1 uM after 48 hrs using propidium iodide staining by flow cytometry (reference value: 7.1 +/- 0.3%). The class given is functional.
The subject of data set [19] is HCT-116. The data set can be described thus: Cell cycle arrest in human HCT116 cells assessed as accumulation at G0/G1 phase at 1 uM after 48 hrs using propidium iodide staining by flow cytometry (reference value: 56.7 +/- 1.9%). It counts as functional.
Data set [20] has as its system HCT-116. The data set can be described thus: Cell cycle arrest in human HCT116 cells assessed as accumulation at G2/M phase at 0.5 uM after 48 hrs using propidium iodide staining by flow cytometry (reference value: 7.1 +/- 0.3%). The class given is functional.
Data set [21] deals with HCT-116. The data set can be described thus: Cell cycle arrest in human HCT116 cells assessed as accumulation at G0/G1 phase at 0.5 uM after 48 hrs using propidium iodide staining by flow cytometry (reference value: 56.7 +/- 1.9%). It counts as functional.
Data set [22] has as its system HCT-116. The data set can be described thus: Cytotoxicity against human HCT116 cells assessed as cell viability at 10 uM after 48 to 72 hrs. It counts as functional, cell-based. An outline of the steps: (§3)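 Cells seeded at 10^5 per well in RPMI 1640/10% FBS at 37 °C. Subconfluent cells exposed to 0, 0.1, 0.5, 1, 2, 5 or 10 μM for 48 h, or to 10 μM for 24, 48 and 72 h; ethanol vehicle, at most 0.01% v/v final. Cells trypsinized and counted by hemocytometer. Viability as % of control, means ± SD, three experiments in triplicate.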

Data set [23] in a line: Cytotoxicity against human CCD-112CoN cells assessed as cell viability up to 10 uM after 24 to 72 hrs. It counts as cell-based. Summed up:
as §3

In data set [24] the test system is HCT-116. The data set can be described thus: Cell cycle arrest in human HCT116 cells assessed as accumulation at G0/G1 phase at 0.1 uM after 48 hrs using propidium iodide staining by flow cytometry (reference value: 56.7 +/- 1.9%). It counts as functional.

Calls of active or inactive are those of the source. No cut-off for these calls is given here.

As to `CC(C)c1cccc(=O)c(O)c1` [HINOKITIOL], the Activity in [1] was 245 mg; in data set [5], “Dose-dependent effect”; in data set [6], “Dose-dependent effect”; in [8] it was 24.7%; in data set [12] it was “Dose-dependent effect”; in data set [13], “Dose-dependent effect”. Further, the Activity turned out to be 8.4% in [14]; 43.1% in [15]; 38.8% in data set [16]; 43.5% in [17]; 7.7% in data set [18]; 55.1% in [19]. For the same compound, the Activity in data set [20] is on record as 8%; in data set [21] it was 56.5%; in data set [23], “Non-toxic”; in [24] it was 58.1%. Besides, the result in data set [2], in [3], in data set [4], in data set [9], in [10] and in data set [11] was inactive. Besides, the result in data set [7] and in data set [22] was Active.

These data come from ChEMBL document CHEMBL3091462 (J Nat Prod, 2013).
